In experiment [1] the test system is M21. The experiment is described as follows: Induction of cell cycle arrest in human M21 cells assessed as cells accumulation at subG1 phase at 4100 nM after 24 hrs by flow cytometry (reference value: 1.2%). Type of experiment: functional.
In experiment [2] the test system is M21. The experiment in a line: Induction of microtubule depolymerization and cytoskeleton disruption in human M21 cells at 4100 nM after 16 hrs by immunofluorescence assay.
The nature of experiment [3]: Antiproliferative activity against human HT1080 cells assessed as cell growth inhibition after 48 hrs by sulforhodamine B assay. Type of experiment: functional, cell-based. To be noted: HT-1080, 48 h. On the technique in general: In SRB staining, fixed cells bind dye roughly in proportion to their protein.
Another experiment concerns MCF7. The experiment is described as follows: Antiproliferative activity against human MCF7 cells assessed as cell growth inhibition after 48 hrs by sulforhodamine B assay. Type of experiment: functional, cell-based. To be noted: MCF7, 48 h. In outline:
(§1)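 NCI-style SRB screen with minor changes. Cells seeded per well in DMEM with 5% FBS: HT-29 4.0 x 10^3, M21 3.0 x 10^3, MCF-7 2.5 x 10^3, HT-1080 2.5 x 10^3. After 24 h, serially diluted drug was added at 50 µM to 1 nM final, DMSO <0.5%, for 48 h. Fixed with cold TCA, stained with SRB, read at 530–568 nm against plates fixed on treatment day. At least two experiments in triplicate, CV <10%.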

The subject of experiment [4] is M21. The experiment in a line: Induction of cell cycle arrest in human M21 cells assessed as cells accumulation at G0/G1 phase at 4100 nM after 24 hrs by flow cytometry (reference value: 54.5%). Type of experiment: functional.
For experiment [5], the target named is T1, Tubulin beta (Homo sapiens) (UniProt P68371+Q9H4B7+Q13509+P04350+Q3ZCM7+P07437+Q13885+Q9BVA1+Q9BUF5+A6NNZ2). The experiment is described as follows: Binding affinity to Tubulin beta in human M21 cells assessed as tubulin acylation at 8200 nM after 24 hrs by electrophoretic mobility shift assay.
For experiment [6], the system named is M21. The experiment in a line: Induction of cell cycle arrest in human M21 cells assessed as cells accumulation at S phase at 4100 nM after 24 hrs by flow cytometry (reference value: 22.2%). Type of experiment: functional.
Experiment [7] concerns M21. The experiment in a line: Induction of cell cycle arrest in human M21 cells assessed as cells accumulation at G2/M phase at 4100 nM after 24 hrs by flow cytometry (reference value: 22.1%). The experiment is classed as functional. In general terms: Flow cytometry measures light scatter and fluorescence of single cells or particles in a stream.
The subject of the next experiment is HT-29. The experiment is described as follows: Antiproliferative activity against human HT-29 cells assessed as cell growth inhibition after 48 hrs by sulforhodamine B assay. Type of experiment: functional, cell-based. To be noted: HT-29, 48 h. In outline: as §1
Experiment [8] deals with M21. The experiment in a line: Antiproliferative activity against human M21 cells assessed as cell growth inhibition after 48 hrs by sulforhodamine B assay. Type of experiment: functional, cell-based. Conditions: M21, 48 h. The method, boiled down:
as §1

Experiment [9] concerns M21. The experiment in a line: Induction of cell cycle arrest in human M21 cells assessed as cells accumulation at G0/G1 phase at 63 nM after 24 hrs by flow cytometry (reference value: 54.5%). Type of experiment: functional.
The subject of experiment [10] is M21. The experiment in a line: Induction of microtubule depolymerization and cytoskeleton disruption in human M21 cells at 63 nM after 16 hrs by immunofluorescence assay.
The subject of experiment [11] is M21. The experiment in a line: Induction of cell cycle arrest in human M21 cells assessed as cells accumulation at G2/M phase at 63 nM after 24 hrs by flow cytometry (reference value: 22.1%). The experiment is classed as functional.
Experiment [12] has as its target T1, Tubulin beta (Homo sapiens). The experiment in a line: Inhibition of N,N-ethylene-bis(iodoacetamide) binding to Tubulin beta colchicines-binding site in human M21 cells assessed as adduct formation at 410 nM by Western blot analysis. Type of experiment: cell-based. (In general: Immunoblotting shows a protein as a band on a membrane.)
For experiment [13] the target is unchanged. The experiment in a line: Inhibition of N,N-ethylene-bis(iodoacetamide) binding to Tubulin beta colchicines-binding site in human M21 cells assessed as adduct formation at 910 nM by Western blot analysis. The experiment is classed as cell-based.
Experiment [14] relates to M21. The experiment is described as follows: Induction of cell cycle arrest in human M21 cells assessed as cells accumulation at S phase at 63 nM after 24 hrs by flow cytometry (reference value: 22.2%). Type of experiment: functional.
The target of experiment [15] is T1, Tubulin beta (Homo sapiens). The experiment is described as follows: Inhibition of N,N-ethylene-bis(iodoacetamide) binding to Tubulin beta colchicines-binding site in human M21 cells assessed as adduct formation at 2500 nM by Western blot analysis. Type of experiment: cell-based.
Experiment [16] deals with M21. The experiment in a line: Induction of cell cycle arrest in human M21 cells assessed as cells accumulation at subG1 phase at 63 nM after 24 hrs by flow cytometry (reference value: 1.2%). Type of experiment: functional.
For experiment [17], the system named is M21. The experiment in a line: Induction of microtubule depolymerization and cytoskeleton disruption in human M21 cells at 46 nM after 16 hrs by immunofluorescence assay.
For experiment [18], the system named is M21. The experiment in a line: Induction of cell cycle arrest in human M21 cells assessed as cells accumulation at S phase at 46 nM after 24 hrs by flow cytometry (reference value: 22.2%). Type of experiment: functional.
The test system of experiment [19] is M21. The experiment is described as follows: Induction of cell cycle arrest in human M21 cells assessed as cells accumulation at subG1 phase at 46 nM after 24 hrs by flow cytometry (reference value: 1.2%). The experiment is classed as functional.
Experiment [20] relates to M21. The experiment in a line: Induction of cell cycle arrest in human M21 cells assessed as cells accumulation at G2/M phase at 46 nM after 24 hrs by flow cytometry (reference value: 22.1%). Type of experiment: functional.
Experiment [21] relates to M21. The experiment in a line: Induction of cell cycle arrest in human M21 cells assessed as cells accumulation at G0/G1 phase at 46 nM after 24 hrs by flow cytometry (reference value: 54.5%). The experiment is classed as functional.
Experiment [22] relates to M21. The experiment in a line: Induction of cell cycle arrest in human M21 cells assessed as cells accumulation at G2/M phase at 24 nM after 24 hrs by flow cytometry (reference value: 22.1%). The experiment is classed as functional.
Experiment [23] relates to M21. The experiment in a line: Induction of cell cycle arrest in human M21 cells assessed as cells accumulation at G0/G1 phase at 24 nM after 24 hrs by flow cytometry (reference value: 54.5%). Type of experiment: functional.
Experiment [24] relates to M21. The experiment is described as follows: Induction of cell cycle arrest in human M21 cells assessed as cells accumulation at subG1 phase at 24 nM after 24 hrs by flow cytometry (reference value: 1.2%). Type of experiment: functional.
For experiment [25], the system named is M21. The experiment is described as follows: Induction of cell cycle arrest in human M21 cells assessed as cells accumulation at S phase at 24 nM after 24 hrs by flow cytometry (reference value: 22.2%). The experiment is classed as functional.
The subject of experiment [26] is M21. The experiment is described as follows: Induction of microtubule depolymerization and cytoskeleton disruption in human M21 cells at 24 nM after 24 hrs by immunofluorescence assay. Type of experiment: functional, cell-based.
The test system of experiment [27] is M21. The experiment is described as follows: Induction of cell cycle arrest in human M21 cells assessed as cells accumulation at G0/G1 phase at 3100 nM after 24 hrs by flow cytometry (reference value: 54.5%). Type of experiment: functional.
Experiment [28] deals with T1, Tubulin beta (Homo sapiens). The experiment in a line: Binding affinity to Tubulin beta in human M21 cells assessed as tubulin acylation at 3100 nM after 24 hrs by electrophoretic mobility shift assay. Type of experiment: cell-based.
Experiment [29] deals with M21. The experiment is described as follows: Induction of cell cycle arrest in human M21 cells assessed as cells accumulation at S phase at 3100 nM after 24 hrs by flow cytometry (reference value: 22.2%). Type of experiment: functional.
Experiment [30] deals with M21. The experiment in a line: Induction of cell cycle arrest in human M21 cells assessed as cells accumulation at subG1 phase at 3100 nM after 24 hrs by flow cytometry (reference value: 1.2%). The experiment is classed as functional.
In experiment [31] the target is T1, Tubulin beta (Homo sapiens). The experiment is described as follows: Binding affinity to Tubulin beta in human M21 cells assessed as tubulin acylation at 1500 nM after 24 hrs by electrophoretic mobility shift assay. The experiment is classed as cell-based.
The subject of experiment [32] is M21. The experiment in a line: Induction of cell cycle arrest in human M21 cells assessed as cells accumulation at G2/M phase at 3100 nM after 24 hrs by flow cytometry (reference value: 22.1%). The experiment is classed as functional.
Experiment [33] has as its system M21. The experiment in a line: Induction of microtubule depolymerization and cytoskeleton disruption in human M21 cells at 3100 nM after 16 hrs by immunofluorescence assay.
The subject of experiment [34] is M21. The experiment in a line: Induction of cell cycle arrest in human M21 cells assessed as cells accumulation at G2/M phase at 760 nM after 24 hrs by flow cytometry (reference value: 22.1%). The experiment is classed as functional.
In experiment [35] the test system is M21. The experiment in a line: Induction of cell cycle arrest in human M21 cells assessed as cells accumulation at G0/G1 phase at 760 nM after 24 hrs by flow cytometry (reference value: 54.5%). Type of experiment: functional.
Experiment [36] concerns M21. The experiment is described as follows: Induction of cell cycle arrest in human M21 cells assessed as cells accumulation at S phase at 760 nM after 24 hrs by flow cytometry (reference value: 22.2%). The experiment is classed as functional.
Experiment [37] has as its system M21. The experiment in a line: Induction of microtubule depolymerization and cytoskeleton disruption in human M21 cells at 760 nM after 16 hrs by immunofluorescence assay.
Experiment [38] deals with M21. The experiment is described as follows: Induction of cell cycle arrest in human M21 cells assessed as cells accumulation at subG1 phase at 760 nM after 24 hrs by flow cytometry (reference value: 1.2%). Type of experiment: functional.

The source made the active and inactive calls. The rule behind the calls is not given here.

Usually IC50 stands for the concentration needed to halve the response being measured. As for `COc1cc(/C=C\c2ccc(NC(=O)NCCCl)cc2)cc(OC)c1OC`, the Activity in the experiment with M21 [1] is 4.8%; with M21 [4], 3.9%; in the experiment with M21 [6], 5.8%; in the experiment with M21 [7] it was 85.5%. The result (in the experiment with M21 [2]; in experiment [5]) was Active. Besides, the IC50 in [3] came to 1400 nM; in the experiment with MCF7 it was 1400 nM; in the experiment with HT-29, 680 nM; with M21 [8], 950 nM.

`O=C1NCCN1c1ccc(/C=C\c2cccc(Cl)c2)cc1`: the Activity in the experiment on M21 [9] stood at 17.4%; with M21 [11] it was 55.1%; in the experiment on M21 [14], 13.9%; in the experiment on M21 [16] it was 13.6%. Besides, the result with M21 [10] was Active. The IC50 was 35 nM in [3], 38 nM with MCF7, 25 nM with HT-29 and 27 nM with M21 [8]. The inhibition result in experiment [12], in experiment [13] and in experiment [15] was “Active” in each case.

As for `Cc1cc(C)cc(/C=C\c2ccc(N3CCNC3=O)cc2)c1`, the 50% inhibitory concentration (IC50) was 15 nM in [3], 23 nM with MCF7, 8.4 nM with HT-29 and 10 nM in the experiment on M21 [8]. Besides, the result with M21 [17] was Active. Also, the Activity with M21 [18] amounted to 8%; with M21 [19], 8.2%; in the experiment on M21 [20], 78.4%; with M21 [21], 5.4%. The inhibition result in experiment [12], in [13] and in experiment [15] was “Active” in each case.

For the molecule `COc1cc2c(c(OC)c1OC)-c1ccc(OC)c(=O)cc1[C@@H](NC(C)=O)CC2` [COLCHICINE], the Activity is reported as 57.9% with M21 [22], 27.9% in the experiment with M21 [23], 2.4% in the experiment with M21 [24] and 11.8% with M21 [25]. For the same molecule, the result with M21 [26] was Active.

`Cc1cc(C)cc(/C=C\c2ccc(NC(=O)NCCCl)cc2)c1`: the Activity worked out at 5.7% in the experiment with M21 [27], 13.2% in the experiment on M21 [29], 12.5% in the experiment on M21 [30] and 68.6% in the experiment with M21 [32]. For the same molecule, the half-maximal inhibitory concentration (IC50) in [3] was 700 nM; with MCF7 it was 860 nM; with HT-29, 510 nM; in the experiment on M21 [8], 710 nM. In addition, the result (in [28]; in [31]; with M21 [33]) was Active.

Turning to `O=C(NCCCl)Nc1ccc(/C=C\c2cccc(Cl)c2)cc1`, the IC50 in experiment [3] is 170 nM; in the experiment with MCF7 it was 200 nM; in the experiment with HT-29 it was 130 nM; with M21 [8], 170 nM. The Activity was 92% in the experiment on M21 [34], 2.1% in the experiment with M21 [35], 3.7% in the experiment with M21 [36] and 2.2% with M21 [38]. Moreover, the outcome (in [28]; in the experiment on M21 [37]; in [31]) was Active.
